From the array DNA melting data of Ke et al. (doi:10.1101/2024.01.08.574731)

What was measured:
[1] = folding enthalpy; higher = less favourable; fluorescence melt of hairpins on a sequencing array, two-state fit; settings: sodium 0.088 M
Method in brief: (§1)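 With Cy3 and quencher oligos annealed, library hairpins on a sequenced MiSeq flow cell were imaged for Cy3 fluorescence in 50 mM Na-HEPES pH 8.0, 25 mM NaCl, in 2.5 °C steps up to 60 °C. Melting temperature and folding enthalpy were derived from bootstrapped two-state fits of signals normalised to pre-quench Cy3 and to control constructs. Four replicates were combined by inverse variance, with fitted temperatures raised by 9.35 °C to match UV melts.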

[2] = melting temperature; fluorescence melt of hairpins on a sequencing array, two-state fit, raised by 9.35 °C to match UV melts; settings: sodium 0.088 M
Method in brief: as §1

Sequence | folding enthalpy [1] | Tm [2]
GTCCAACCGAAAGGTGAC (((..(((....)))))) | -16.3 kcal/mol | 37.2 °C
GAACACGCGAAAGCGTTC (((..(((....)))))) | -8.07 kcal/mol | 27.9 °C
GAACTGGAAACAGTTC ((((((....)))))) | -32.4 kcal/mol | 53.9 °C
GATCTGGAGGCAGATC ((((((....)))))) | -31.1 kcal/mol | 48.1 °C
GTGTCAGGAAACTGATAC ((.((((....)))).)) | -29.4 kcal/mol | 45.8 °C
GCCTGCGAAAGCAAGGGC ((((((....)))..))) | -18.7 kcal/mol | 61.3 °C
GTGTGCGAAAGCAGCCAC ((((((....)))..))) | -13.4 kcal/mol | 36.1 °C
GCCTAGGGAAACCTGGGC (((.(((....))).))) | -38.3 kcal/mol | 55.1 °C
GGCACAGGAAACCGTGCC (((((.(....).))))) | -43.9 kcal/mol | 56.8 °C
CGTGTCCGGAAACGGACG (((..(((....)))))) | -7.66 kcal/mol | 48.1 °C
GATCGATGCGTCGATC ((((((....)))))) | -43.7 kcal/mol | 57 °C
GCTTTCGGAAACGAGAGC (((.(((....))).))) | -47 kcal/mol | 49.1 °C
GTAGTCGAAAGACACTAC ((((((....)))..))) | -19.7 kcal/mol | 39.6 °C
GGAAAACGAAAGTTTCC (((.(((....)))))) | -21.7 kcal/mol | 44.1 °C
GCTTCTGGAAACAGGAGC (((.(((....))).))) | -37.5 kcal/mol | 50.5 °C
GCTTAAGGAAACTTGAGC (((.(((....))).))) | -31.5 kcal/mol | 38.9 °C
GCAGTGCGAAAGCCCTGC ((((.((....)).)))) | -32.8 kcal/mol | 61.8 °C
GGGGACGCGAAAGCGCCC (((..(((....)))))) | -12.9 kcal/mol | 60 °C
GCCCGGCGAAAGCAGCGC ((.(.((....)).).)) | -16.4 kcal/mol | 46.5 °C
GCCATCGGAAACGATGAC (.(((((....))))).) | -16 kcal/mol | 48.6 °C
CGTTACGGAAACGTCACG (((.(((....))).))) | -23.6 kcal/mol | 44.5 °C
GCGTCAGGAAACTGATGC ((.((((....)))).)) | -43.6 kcal/mol | 54.5 °C
CGGCGCGGAAACGCACCG (((.(((....))).))) | -29.3 kcal/mol | 67.4 °C

Sequence | folding enthalpy [1] | Tm [2]
GATCTAACTTTAGATC ((((((....)))))) | -29.9 kcal/mol | 43.2 °C
GTCTGGGGAAACCCAAAC ((.((((....)))).)) | -14.3 kcal/mol | 31.8 °C
GCCGGTCGAAAGACTGGC (((.(((....))).))) | -32 kcal/mol | 68.3 °C
GTGAGACGAAAGTCCAC (((.(((....)))))) | -22.8 kcal/mol | 53.8 °C
GATCGGCCCGCCGATC ((((((....)))))) | -43.9 kcal/mol | 68.3 °C
GACCACGAAAGTGCCGTC ((((((....)))..))) | -12 kcal/mol | 33.6 °C
GATCCAAAAGTGGATC ((((((....)))))) | -27.5 kcal/mol | 43.9 °C
GGAGTTGGAAACAATTCC (((.(((....))).))) | -29.6 kcal/mol | 43 °C
GCGTTGCGAAAGCGAAGC ((.(.((....)).).)) | -20.4 kcal/mol | 54 °C
GGGTCCCGAAAGGGTCCC (((.(((....))).))) | -31 kcal/mol | 64.9 °C
GCAACCGGAAACGGTTAC (.(((((....))))).) | -12.4 kcal/mol | 41.2 °C
GCTGTGCGAAAGCGAAGC (((..((....))..))) | -17.9 kcal/mol | 52.6 °C
GAGTACCGAAAGGTCCTC (((.(((....))).))) | -25.2 kcal/mol | 45.3 °C
GATCTGCGACCAGATC ((((((....)))))) | -35 kcal/mol | 46.6 °C
GCTAAGCGAAAGCTCTGC ((..(((....)))..)) | -15.8 kcal/mol | 31.4 °C
GATCTGTTCACAGATC ((((((....)))))) | -35.1 kcal/mol | 56.9 °C
GGATCCGAAAGGAATCC ((((((....))).))) | -31.7 kcal/mol | 50.8 °C
GCAGAGGGAAACCCCTGC ((((.((....)).)))) | -33.7 kcal/mol | 49 °C
GTTGCTGGAAACGGTAAC (((.(.(....).).))) | -16.4 kcal/mol | 33.7 °C
GCAAAAGGAAACCTTTGC (((((.(....).))))) | -30.4 kcal/mol | 39.6 °C
GCAGGTCGAAAGACTTGC (((.(((....))).))) | -41.2 kcal/mol | 56.7 °C
GGCGGCGAAAGCCCAGCC ((((((....)))..))) | -18.5 kcal/mol | 57.8 °C
GAAGGCGAAAGCCCTTTC ((((((....)))..))) | -10 kcal/mol | 37.6 °C
